Most compounds without a hit are left out; they make up all but 2.3% or so of the library.
STAT1 blocker – STAT1 signaling inhibition | hit rate 0.35% among 200,000 | NIH 3T3 STAT1-luciferase reporter, IFN-gamma, luminescence | inhibition, % at 5.5 µM;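 active = inhibition above a set limit, the mean inhibition across all tested compounds plus 3 SD, cut at about 34% in these data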;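 also: 0% = IFN-gamma with DMSO and 100% = IFN-gamma with 300 µM nifuroxazide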
C8 TRAIL sens – sensitizes caspase-8 expressing cells to TRAIL | NB7+C8 cells + TRAIL, ATPlite viability luminescence | inhibition (viability loss, TRAIL sensitization), % at 10 µM | hit rate 1% among 360,000;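 active = compounds causing at least 50% loss of cell viability in the single-dose screen, relative to plate controls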
STAT3 blocker – inhibitors of IL-6 induced STAT3 signaling; U3A cells, IL-6 STAT3-luciferase reporter, luminescence; host cell line lacks STAT1; inhibition, % at 5.5 µM; hit rate 0.89% among 190,000; AID 862;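 active = inhibition above the mean inhibition across all screened compounds plus 3 SD, cut at about 44% in these data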;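 also: 0% = DMSO only wells and 100% = 100 µM nifuroxazide control wells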
STAT3 activator – increases IL-6 driven STAT3 reporter signal; U3A cells, IL-6 STAT3-luciferase reporter, luminescence; 100% = signal with IL-6 EC80 alone; activation (% of control), % at 5.6 µM; hit rate 0.91% among 190,000; AID 871;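 active = activation above the screen-wide mean of compound activation plus 3 SD, cut at about 130% in these data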;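 also: 0% = background luminescence of wells with medium and substrate only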
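Material: human U3A cells carrying STAT3-luciferase construct. Measured by: reporter luminescence signal. Timing: compound 1 h, then IL-6 6 h at 37 °C.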
HSP90 inh – HSP90 refolding inhibition in rabbit reticulocyte lysate. luciferase refolding luminescence, 3 h. inhibition, % at 5.6 µM. hit rate 0.91% among 290,000;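 active = inhibition above the screen-wide mean plus 3 SD, computed separately per campaign, cut at about 16% in these data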;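 also: 0% = DMSO wells and 100% = 60 µM geldanamycin wells; inhibitors lower the luminescence because luciferase stays unfolded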
PPC-1+TRAIL kill – kills PPC-1 cancer cells in the presence of TRAIL | PPC-1 cells + TRAIL, ATPLite viability luminescence | cell killing (% activity), % at 4 µM or 5 µM | AID 1443 | hit rate 0.41% among 220,000;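 active = cell killing above 50% in the first pass at 4 µM, then a duplicate retest at 5 µM averaging 50% or more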;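 also: plate controls were cells with TRAIL plus DMSO for no effect and medium-only wells lacking cells for full effect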
HSP90 inh confirm – HSP90 inhibition, confirmation assay | shares compounds with HSP90 inh | rabbit reticulocyte lysate, luciferase refolding luminescence, 3 h | inhibition, % at 5.9 µM | hit rate 64% among 2,300 | AID 1846; in the data active = inhibition above about 18%;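 also: 0% = vehicle wells and 100% = reference inhibitor wells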
FLuc counter – blocks native firefly luciferase in HSP90 counter-screen; inhibition, % at 5.9 µM; shares compounds with HSP90 inh; purified native firefly luciferase, luminescence; hit rate 48% among 2,300; AID 1847;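 active = inhibition above the mean inhibition of all tested sample wells plus 3 SD, cut at about 10% in these data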;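 also: 0% = DMSO with luciferase and 100% = wells lacking luciferase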
Target sequence (P08659 whole entry, looked up): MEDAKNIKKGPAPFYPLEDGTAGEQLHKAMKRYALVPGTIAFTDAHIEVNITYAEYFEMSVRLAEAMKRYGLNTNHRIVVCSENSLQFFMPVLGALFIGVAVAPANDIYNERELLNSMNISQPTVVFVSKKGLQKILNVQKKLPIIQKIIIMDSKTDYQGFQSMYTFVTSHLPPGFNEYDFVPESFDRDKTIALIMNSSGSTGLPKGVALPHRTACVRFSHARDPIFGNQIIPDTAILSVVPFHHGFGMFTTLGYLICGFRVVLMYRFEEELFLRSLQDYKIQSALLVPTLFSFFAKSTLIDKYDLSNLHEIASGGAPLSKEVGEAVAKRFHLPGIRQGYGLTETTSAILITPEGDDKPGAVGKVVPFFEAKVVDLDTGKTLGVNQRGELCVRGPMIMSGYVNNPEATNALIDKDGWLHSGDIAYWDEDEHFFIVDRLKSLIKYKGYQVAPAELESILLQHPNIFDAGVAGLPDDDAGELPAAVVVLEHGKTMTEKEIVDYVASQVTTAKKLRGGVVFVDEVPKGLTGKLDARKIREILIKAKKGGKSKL
* marks the source's active call; other numbers are inactive results; · = no result given.

SMILES	STAT1 blocker	C8 TRAIL sens	STAT3 blocker	STAT3 activator	HSP90 inh	PPC-1+TRAIL kill	HSP90 inh confirm	FLuc counter
CC(=O)c1ccc(OCC(=O)Nc2cccc(C(=O)Nc3c(C)n(C)n(-c4ccccc4)c3=O)c2)cc1	·	2.3	·	·	·	·	·	·
COc1ccc(C(=O)CN(C(=O)c2ccc(Cl)cc2)N2C(=O)C3CCCCC3C2=O)cc1 (centres undefined)	2.0	-1.2	3.2	97.3	10.4	38.3	·	·
O=C(NCCc1ccccc1)c1ccccc1Cl	·	40.2	·	·	43.0*	·	58.0*	49.6*
CC(=NC1CCCC1)c1c(C)[nH]n(-c2nc3ccccc3s2)c1=O	-45.2	25.0	13.7	92.5	18.8*	28.6	18.5*	1.0
CCOc1ccc(NC(=O)Nc2cccc(C)n2)cc1	·	12.6	·	·	-4.2	·	·	·
Nc1ccc(Br)c2cccnc12	1.3	3.8	-7.0	107.9	17.3*	9.5	0.7	-9.7
O=C(NC(=S)Nc1ccc2c(c1)OCCO2)c1ccco1	·	44.0	·	·	24.4*	25.7	20.2*	3.5
CC1(C)C2CCC(C2)C1(C)NC(=O)CN1CCOCC1 (centres undefined)	7.7	-4.7	2.5	100.3	27.6*	-8.5	1.1	-3.9
O=C(NCCc1ccccc1)c1ccccc1NC(=O)C1CC=CCC1C(=O)O (centres undefined)	-59.6	-1.3	8.0	95.5	45.0*	2.4	-9.8	-12.2
Cc1cc(NC(=O)c2ccc(COc3ccccc3Cl)o2)no1	-5.8	-3.7	-1.3	109.3	1.9	-5.4	·	·
Cc1cccc(C(=O)N2CCN(c3ccc(C(F)(F)F)cn3)CC2)c1C	7.0	15.7	12.5	90.9	38.4*	33.6	2.0	-4.8
Cc1cc(C(=O)N/N=C/c2ccc3ccccc3c2)n[nH]1	·	36.0	·	·	35.5*	·	-9.6	-26.8
Cc1nn(-c2nc3ccccc3s2)c(N)c1-c1ccccc1	-46.7	28.1	-21.5	118.6	-7.9	21.3	·	·
CN1CCN(CCc2cn3ncc(C#N)c3nc2-c2ccc(F)cc2)CC1	-2.1	19.4	4.4	106.7	1.2	9.4	·	·
Cn1ccnc1SCC(=O)Nc1cccc(C#N)c1	·	-16.2	·	·	·	·	·	·
CC1CCN(C(=O)CSc2nc3ccccc3s2)CC1	-34.7	-10.3	-23.9	123.5	-5.5	0.9	·	·
O=C(O)c1ccc2cccc(O)c2n1	·	-10.9	·	·	1.8	-16.3	·	·
O=C(N/N=C/c1ccc2nccnc2c1)c1ccncc1	·	24.3	·	·	5.0	-1.5	·	·
CC(=O)N1CCN(Cc2nc3cc(Cl)ccc3c(=O)[nH]2)CC1	-6.0	4.3	0.8	102.4	-2.3	35.5	·	·
CCN(Cc1nc(-c2cccc(C)c2)no1)C(=O)c1ccco1	·	-6.9	·	·	20.6*	·	-5.3	-8.5
CCc1c(C)[nH]n(-c2nc(-c3ccccc3)cs2)c1=O	-7.0	0.0	12.4	94.2	-4.3	-3.4	·	·
O=C(COC(=O)c1cnccn1)c1ccc([N+](=O)[O-])cc1	·	-15.7	·	·	38.2*	13.5	1.1	-23.5
Cc1cc(=O)n(-c2ccc(O)cc2)[nH]1	11.2	-1.0	22.7	88.6	18.4*	7.6	-1.6	-4.4
CC(C)(C)NC(=O)NC(=O)COc1ccccc1C#N	-43.9	34.6	3.6	99.8	17.8*	32.1	11.6	7.2
CC(C)(C)OC(=O)NCc1ccc(CNC(=O)c2nc[nH]c2C(=O)NCc2ccc(CNC(=O)OC(C)(C)C)cc2)cc1	·	25.8	·	·	·	·	·	·
SMILES	STAT1 blocker	C8 TRAIL sens	STAT3 blocker	STAT3 activator	HSP90 inh	PPC-1+TRAIL kill	HSP90 inh confirm	FLuc counter
CCC(C)(C)NC(=O)C(c1ccccc1)N(Cc1cccnc1)C(=O)c1csnn1 (centres undefined)	0.1	-8.2	0.3	102.4	3.6	23.6	·	·
Cc1nc2c(-c3ccc(F)cc3)cnn2c(N)c1-c1ccc(F)cc1	·	52.8*	·	·	46.5*	·	49.6*	48.8*
NNC(=S)Nc1ccccc1Cl	-17.6	-7.2	10.2	95.0	45.3*	7.7	26.7*	-17.5
COc1cc2nc(SCc3ccc(F)cc3)n(Cc3cccs3)c(=N)c2cc1OC	-3.6	-8.0	1.5	107.6	-2.3	-3.5	·	·
COc1cc(/C=N/NS(=O)(=O)c2ccc(C)cc2)ccc1OCc1ccc(C(=O)O)cc1	85.1*	15.3	54.1*	55.9	65.5*	19.0	-2.6	-11.0
CC(C)(C)N=C1NN=C(c2cc3ccccc3o2)CS1	-76.1	24.8	-5.8	100.5	19.8*	11.8	29.1*	23.3*
CC(C)c1cc(-c2cc(C(=O)NCc3ccccc3)on2)nc(NC2CCCC2)n1	·	3.9	·	·	·	7.9	·	·
CC(C)(C)N=C1NN=C(c2ccc(Cl)cc2)CS1	·	5.2	·	·	20.2*	5.9	22.5*	21.9*
C=CCn1c(C)cc(C(=O)CN2NS(=O)(=O)c3ccccc3C2=O)c1C	-47.4	17.9	-2.0	103.0	34.7*	9.5	35.5*	12.3*
Cn1cccc1C(=O)NCCc1ccccc1	·	19.4	·	·	19.3*	·	38.5*	26.1*
O=C(Nc1ccccc1)C1CC2CCCC(C1)C2=O (centres undefined)	5.6	8.9	12.8	97.4	-1.7	8.4	·	·
Cn1c(Nc2ccccc2)nc2ccccc21	·	13.7	·	·	-2.7	·	·	·
COc1ccccc1C(=O)N(CCC1CCCN1C)c1nc2ccccc2s1 (centres undefined)	1.0	28.2	-2.3	107.2	67.3*	41.8	70.3*	68.7*
COC(=O)c1ccc(-c2cc(CC3(C(=O)OC)CCN(C(=O)OC(C)(C)C)CC3)on2)cc1	·	14.3	·	·	2.2	·	·	·
O=C(O)CCCC(=O)N1CCN(c2ncccn2)CC1	·	-7.8	·	·	1.3	5.1	·	·
CCCn1c(C)cc(C(=O)COc2ncnc3sccc23)c1C	-24.1	20.7	4.9	100.7	0.4	5.4	·	·
O=C(O)C1CC=CCC1C(=O)Nc1ccc2c(c1)OCCO2 (centres undefined)	-2.9	7.7	1.9	101.0	38.2*	14.4	1.4	8.4
Cc1oc2c(CN3CCOCC3)c(O)ccc2c(=O)c1-c1ccccc1	3.8	-1.7	2.8	100.0	2.9	12.8	·	·
COC(=O)C(Cc1ccc(O)cc1)NC(=O)c1ccc2c(c1)OCCO2 (centres undefined)	·	2.0	·	·	26.0*	·	40.7*	28.1*
Cc1ccc2nc(-c3ccc(O)c(O)c3)cn2c1	·	75.8*	·	·	30.2*	·	41.1*	9.7*
CCN(CC)S(=O)(=O)c1ccc(C)c(NC(=O)CN(C)C)c1	4.8	1.7	7.1	90.8	48.8*	9.5	-3.5	-4.5
O=C(NCCc1ccccc1)c1ccc2c(c1)OCO2	·	71.0*	·	·	75.6*	·	83.2*	78.1*
CCCNC1=C(N(C(C)=O)c2cccc(F)c2)C(=O)c2ccccc2C1=O	7.1	75.5*	39.5	67.7	82.0*	70.5*	-4.9	-11.2
